Measured values: ChEMBL document CHEMBL1125792, “Complexes of .NO with nucleophiles as agents for the controlled biological release of nitric oxide. Vasorelaxant effects” (J Med Chem, 1991)

What was measured:
[1] = Rate constant for loss of chromophore; assay type: ADME
How it was run: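 UV decay of the 230–260 nm chromophore. Compound dissolved in 0.01 M KOH, then diluted with a large excess of pH 7.4 phosphate buffer in a thermostated 37 °C cuvette. Spectra were recorded within 1–2 s and intermittently afterward. First-order k was taken from the slope of ln(A − A∞) versus time; t1/2 was derived from k.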

[2] = species on record: Oryctolagus cuniculus; assay: Vasorelaxant activity against isolated vascular ring preparation from rabbit thoracic aorta; assay type: functional
[3] = species on record: Oryctolagus cuniculus; assay: Peak relaxation(Rm) of the vascular ring by the compound at highest concentration; assay type: functional
[4] = Half-life was determined; conditions: pH 7.4 phosphate buffer at 37 °C

k [1]	EC50 [2]	half-life [4]	SMILES	Rm [3]
0.0051 s⁻¹	0.45 µM	2.3 min	CC(C)N[N+]([O-])=N[O-].[Na+]	85%
0.005 s⁻¹	0.59 µM	2.3 min	[Na+].[Na+].[O-][N+]([O-])=NO [ANGELI'S SALT]	74%
0.0054 s⁻¹	0.19 µM	2.1 min	CCN(CC)/[N+]([O-])=N\[O-].[Na+]	86%

Continued, compound first:

SMILES	k [1]	EC50 [2]	half-life [4]	Rm [3]
N.N.O=NN(O)S(=O)(=O)O	0.0017 s⁻¹	62 µM	6.8 min	58%
NCCCNCCCCN(CCCN)/[N+]([O-])=N\O	0.0003 s⁻¹	6.2 µM	39 min	56%
